Assay results: article PMC13022283 (Scientific Reports, 2026)
Entries after “also recorded” stand apart in the source; their conditions may differ.

Legend:
h-NTPDase1 = target: T1, h-NTPDase1 (Homo sapiens, UniProt P49961); experiment: h-NTPDase activity assay; assay type: biochemical; conditions: for inhibition at 100 µM: read-out: % Inhibition h-NTPDase1
T1 sequence (P49961 1-510): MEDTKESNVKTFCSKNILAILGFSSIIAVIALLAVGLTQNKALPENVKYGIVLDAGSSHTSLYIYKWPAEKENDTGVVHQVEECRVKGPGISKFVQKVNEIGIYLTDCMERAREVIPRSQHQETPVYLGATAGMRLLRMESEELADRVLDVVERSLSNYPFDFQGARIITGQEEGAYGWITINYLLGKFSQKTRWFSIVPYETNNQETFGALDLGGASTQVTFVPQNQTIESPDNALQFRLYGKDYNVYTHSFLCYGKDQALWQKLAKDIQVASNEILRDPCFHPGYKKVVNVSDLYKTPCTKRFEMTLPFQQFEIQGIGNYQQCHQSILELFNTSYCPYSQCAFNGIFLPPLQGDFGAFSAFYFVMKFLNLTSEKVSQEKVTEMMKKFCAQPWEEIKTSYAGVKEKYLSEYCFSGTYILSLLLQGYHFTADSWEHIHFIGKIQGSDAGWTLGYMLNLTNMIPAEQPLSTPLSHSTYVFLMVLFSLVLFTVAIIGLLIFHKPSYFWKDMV

h-NTPDases = experiment: h-NTPDase activity assay, all four isoenzymes; assay type: biochemical, human
Summary of the method: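 Human NTPDase1, -2, -3 or -8 came from COS-7 cells transfected with plasmids via Lipofectamine, harvested at 44–48 h, sonicated and cleared of nuclei, with protein measured by Bradford. Enzyme per well was 12, 37, 43 or 63 ng respectively. Compound (0.1 mM final) was pre-incubated 10 min at 37 °C in 50 mM Tris–HCl, 5 mM CaCl2, pH 7.4. The reaction was started with ATP (100 µM), run 15 min, and stopped with malachite green; Pi was read at 630 nm.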

h-NPP1 = target: T2, h-NPP1 (Homo sapiens, UniProt P22413); experiment: h-NPP1 activity assay; assay type: biochemical; conditions: for inhibition at 100 µM: read-out: % Inhibition h-NPP1
T2 sequence (P22413 1-925): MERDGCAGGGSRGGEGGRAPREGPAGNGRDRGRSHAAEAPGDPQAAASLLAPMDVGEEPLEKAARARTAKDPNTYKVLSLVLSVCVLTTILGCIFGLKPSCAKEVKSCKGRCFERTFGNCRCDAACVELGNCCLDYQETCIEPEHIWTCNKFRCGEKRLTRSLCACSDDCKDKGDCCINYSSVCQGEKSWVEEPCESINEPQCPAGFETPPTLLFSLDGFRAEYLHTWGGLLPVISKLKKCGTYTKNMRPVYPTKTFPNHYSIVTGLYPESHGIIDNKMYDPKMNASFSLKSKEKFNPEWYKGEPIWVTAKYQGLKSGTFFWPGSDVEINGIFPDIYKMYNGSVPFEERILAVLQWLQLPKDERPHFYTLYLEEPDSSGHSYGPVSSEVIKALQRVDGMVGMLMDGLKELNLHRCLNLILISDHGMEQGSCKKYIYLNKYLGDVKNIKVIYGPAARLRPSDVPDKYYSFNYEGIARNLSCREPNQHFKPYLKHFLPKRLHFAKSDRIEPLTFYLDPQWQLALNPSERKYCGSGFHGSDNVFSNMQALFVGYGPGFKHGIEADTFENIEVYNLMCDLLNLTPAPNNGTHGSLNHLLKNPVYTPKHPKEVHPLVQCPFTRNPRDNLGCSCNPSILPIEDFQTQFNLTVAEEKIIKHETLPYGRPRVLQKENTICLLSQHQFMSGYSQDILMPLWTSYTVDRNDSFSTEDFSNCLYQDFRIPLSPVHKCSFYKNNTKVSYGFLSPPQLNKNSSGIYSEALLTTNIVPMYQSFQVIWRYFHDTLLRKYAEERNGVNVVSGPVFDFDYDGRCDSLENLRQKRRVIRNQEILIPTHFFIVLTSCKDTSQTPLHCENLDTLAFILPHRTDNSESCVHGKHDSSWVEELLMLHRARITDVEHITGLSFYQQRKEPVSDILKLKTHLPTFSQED

[1] = test system: A549 human lung carcinoma cells; experiment: Fluorescence microscopy of treated cells; assay type: cell-based; conditions: A549, 10 μM, 24 h incubation
[2] = test system: MCF-7 breast cancer cells; experiment: MTT assay; assay type: cell-based, human; conditions: MCF-7, 100 μM, 24 h, 100 µM

SMILES	inhibition at 100 µM (h-NTPDase1) [%]	activity against all four h-NTPDase isoenzymes (h-NTPDases)	inhibition at 100 µM (h-NPP1) [%]	IC50 (h-NTPDase1) [µM]	cytotoxicity seen in bright-field images [1]	IC50 (h-NPP1) [µM]	% Viability [2] [%]
Cc1ccc(F)cc1NC(=O)c1ccc2ncccc2c1 [Compound 4l, N-(5-fluoro 2-methylphenyl)quinoline-6-carboxamide]	32.4	poor activity	29.4				
O=C(Nc1ccccc1I)c1ccc2ncccc2c1 [Compound 4h, N-(2-iodophenyl)quinoline-6-carboxamide]	18.4		33.9				
Cc1ccc(CNC(=O)c2ccc3ncccc3c2)cc1 [Compound 4c, N-(4-methylbenzyl)quinoline-6-carboxamide]	57.7		45.2	6.13 ± 0.64			
O=C(Nc1ccc(F)cc1F)c1ccc2ncccc2c1 [Compound 4e, N-(2,4 difluorophenyl)quinoline-6-carboxamide]	32.6	poor activity; also recorded: inactive	34.6				
O=C(NCc1ccc(F)cc1)c1ccc2ncccc2c1 [Compound 4b, N-(4-fluorobenzyl)quinoline-6-carboxamide]	68.9		44.8	3.46 ± 0.49			
O=C(Nc1ccccn1)c1ccc2ncccc2c1 [Compound 4g, N-(pyridin-2-yl)quinoline-6-carboxamide]	58.5		43.7	0.61 ± 0.09			
O=C(Nc1c(F)cccc1F)c1ccc2ncccc2c1 [Compound 4d, N-(2,6 difluorophenyl)quinoline-6-carboxamide]	76.1		54.5		no signs of cytotoxicity	0.73 ± 0.09	
O=C(Nc1ccc(I)cc1)c1ccc2ncccc2c1 [Compound 4k, N-(4-Iodophenyl)quinoline-6-carboxamide]	33.8	poor activity	67.7			0.11 ± 0.02	43.1
